This sample holds only a part of the variants without activity.
B1: tRNA (parent)
chain: GUUCCGUUGGCGUAAUGGUAACGCGUCUCCCUCCUAAGGAGAAGACUGCGGGUUCGAGUCCCGUACGGAACG

Variants of: B1
Assay: yeast fitness relative to wild type (ratio to wild type); higher = fitter; tRNA-Arg(CCU), competitive growth, 37 C, YPD
How it was run: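 Variants of the tRNA-Arg(CCU) gene, chemically synthesised with a 3% per-site mutation rate at 69 sites, were placed at the native genomic locus in Saccharomyces cerevisiae. The pooled strains were competed in YPD at 37°C for 24 hours in six parallel replicates. Gene amplicons from the start population and from each end population were read by 100-nucleotide paired-end sequencing. Darwinian fitness relative to wild type came from changes in genotype frequencies; genotypes needed ≥ 100 starting reads, and estimates < 0.5 were set to 0.5.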

First: GUUCCGUUGGCGUAAGGGUAACGCGUGUCCCUCCUAAGGAGAAGACUGCGGGUCCGAGUCCCGUACGGAACG
Second: GUUCCAUUGGCGUAAUGGUAACGCGUCUCCCUCUUAAGGAGAAGACUGCGGGUUCGAGUCCCGUCCGGAACG
The yeast fitness of the first is higher: 0.633 for the first, 0.54 for the second.

First: GUUCCGUUGGCCUAAUGGUAACGCGUCUCCCCCCUAAGGACAAGACUGCGGGUUCGGGUCCCGUACGGAACG
Second: GUUCCGUCGGCGUAAUGGUAACGCGUCUCCGUCCUAAGGAGAAGACUGCAGGUUCGAGUCCCGUACGGAACG
The yeast fitness of the first is lower: ≤ 0.5 for the first, 0.615 for the second.

GUCCCGUUGGCAUAAUGGUAACGCGUCCCCCUCCUAAGGAGAAGACUCCGGGUUCGAGUCCCCUACGGAACG and GUUCCGUUAGCGUAAUGGUAACGAGUCUCCCUCCUAAGGAGAAGACUGCGGGUUCGAGUCCCGUAAGGAACG cannot be ordered by yeast fitness: ≤ 0.5 for the first, ≤ 0.5 for the second.

Compared with GUUCCGUUGGCGUAAUGGUCACGUGUCUCCCUCCUAAGGAGAAGACUGCGGGUUCGAGUCCCGUACGGAACG, GUUCCGUUGGCGUAAUGGUAAGGCGUGUCCCUCCUAAGGAGAUGCCUGCGGGUACGAGUCCCGUACGGAACG is lower in yeast fitness: 0.798 for the first, ≤ 0.5 for the second.

First: GUUCCGUUGGCGUCAUGGUAACGCGUCUCCUUCCUAAGGAGAAGACUGCGGGUUCGAAUCCUGUACGGAACG
Second: GUUCCGUUGGCGUAAUGCUACCGCGUCUCGCUCCUAAGGAGAAGAGUGCGGGUUCGAGUCCCGUACGGAACG
The yeast fitness of the first is higher: 0.609 for the first, ≤ 0.5 for the second.

Compared with GUUCGGUUGGCGUAAUCGUAACGCGUCUCCCUCCUAAGGAGAUGACUGCGGGUUCGAGUCCCGUACGGAACG, GUUCCGUUGGCGUAACGGUAACGCGUCUCCCUCCUAAGGAGAAGACUGCGGGUUCGAGUCCCGUAAGGAACG is higher in yeast fitness: 0.516 for the first, 0.711 for the second.

Going from GUUCCGUUGGCGUAAUGGUGACGCGUCUCCCUCCUAAGGAGAAGACUACGGGUUCGAGUCCCGUACGGAACG to GUUCCGUUGGCGUACUGGUAACGCGUCUCCCUCUUGAGGAGAAGACUGCGGGUUAGAGUCCCGUACGGAACG, the yeast fitness falls from 0.933 to ≤ 0.5.

GUUCCGUUGGCGUAAUGCUAACGCGUCUCGCUCCUAAGGAGAAGACUGCGGGUUCGAGUCCGGUACGGAACG and GUUCCGUUGGGGUAAAGGUAACGCGUCUCCCUCCUAAGGAGGAGACUGCGGGUUCGUGUCCCGUACGGAACG cannot be ordered by yeast fitness: ≤ 0.5 for the first, ≤ 0.5 for the second.

GUUCCGUUGGUGUUAUGGUAACGCGUCUCCCUCUUAAGGAGAAGACUGCGGGUUCGGGUCCCGUACGGAACG and GUUCCGUUAGCGUAAUGGUAACGCGUGUCCCUGCUAAGGAGAAGACUGCGGGUUGGCGUCCCGUACGGAACG cannot be ordered by yeast fitness: ≤ 0.5 for the first, ≤ 0.5 for the second.

Going from GUUCCGUUGGCGUAAUGGUAACGCCUCUCCCUCCUAAGGAGAAGACCGCGGGUUCGAGUCCCGUACGGAACG to GUUCCGUUGGCGUAAUGGUAACGCGUCUCCCUCCUAAGGAGAAGACUGCGGGUCCGGGUCCCGUACGGAACG, the yeast fitness falls from 0.954 to 0.919.

Going from GUUCCCUUGGCGUAAUGGUAACGCGUCUCCCUCCUAACGAGAAGACUGCGGGUUCGAGUCCCGUACGGAACG to GUUCCGUUGGCGUAGUGGUAACGCGUCUACCUCCUAAGAAGAAGACUGCGGGUUCGAGUCCCGUACGGAACG, the yeast fitness falls from 0.693 to 0.572.

GUCCCGUUGGCGUGAUGGUAAAGCGUGUCCCUCCUAAGCAGAAGACUGCGGGUUCGAGUCCCGUACGGAACG and GUUCCGUUCGCGUAAUGGUAACGCGUCUCCCUCCUAAGGAGAAGACUGCCGGUUCGAGUUCAGUACGGAACG cannot be ordered by yeast fitness: ≤ 0.5 for the first, ≤ 0.5 for the second.

Going from GUUCCGUUGGCGUAAUGGUAACGCGUCUCCCUCCCAAGGAGCAGACUGCGGCUUCGAGUCCCGUACGGAACG to GUUGCGUUGGCGUAAUGGUAACGCGUCUCCCUCCUAAGGAGAAGACUGCGGGUCCGAGUCCCGUACGGAACG, the yeast fitness rises from ≤ 0.5 to 0.886.

First: GUUCCGUUGGCGUAAUGAUAACGCGUCUCCCUCCUAAGGAGAAGACUGCGGGUUCGAAUCCCGUACGGAACG
Second: GUUUCGUUGGCGUAAUGGUAACGCGUCUCCCUCCUAAGCAGAAGACUGCGGGUCCGAGUCCCGUACGGAACG
The yeast fitness of the first is higher: 0.765 for the first, ≤ 0.5 for the second.

Going from GUUCCGUUGGCGUAAUGGUAUCGCGUCUCCCUCCUAAGGAGAAGACUGCGGGUUCGAGGCCCGUACGGAACG to GUUCCGUUGGCGUAAUGGUAAGGCGUCUCCCUCCUAAGGAGCAGACUGCGGGUUCGAGUCCUGUACGGAACG, the yeast fitness falls from 0.583 to 0.52.

Going from GUACCGUUGGCGUAAUGGUAACGUGUCUCCCUCCUAAGGAGAAGCCUGCGGGUUCGAGUCCCGUACGGAACG to GUUCCGUUGGCAUAAUGGAAACGCGUCUGCCUCCUAAGGAGAUGACUGCGGGUUUGAGUCCCGUACGGAACG, the yeast fitness falls from 0.688 to ≤ 0.5.

First: GUUCCGUUGACGUAAUGGCAACGCGUCUCCCUCCUGAGGAGAAGACUAGGGGUUCGAGUCCCGUACGGAACG
Second: GUUCCGUUAGCGUAAUGGUAACGCGUCUCCCUCCUAAGAAGAAGGCUGCAGGUUCGAGUCCCGUACGGUACG
The yeast fitness of the first is lower: ≤ 0.5 for the first, 0.548 for the second.

GUUCGGUUGGGGUUUUGGUAACGCGUCUCCCUCCUAAGGAGAAGACUGCGGGUUCAAGGCCCGUACGGAACG and GUUGCAUUGGCGUAAUGGUAACACGUCUCCCUCCUAAGGAGAGGACUGCGGGUUCGAGUCCCGUACGGUGCG cannot be ordered by yeast fitness: ≤ 0.5 for the first, ≤ 0.5 for the second.

Going from GUUCAGUUGGCGUAAUGGUAACGCGUCUCACUCCUAAGGAGAAGACUGCGGGUUCGGGUCCCGUACGGAACG to GUUUCGUUGGCGUAAUGGUAACGCGUCUCCCUCCUAAGGAGAAGACUGCGCGUUCGAAGCCCGUACGGAACG, the yeast fitness falls from 0.565 to ≤ 0.5.

Going from GUUCCGUUGGCGUAAUGGUAACGCGUCUCACUCCUAAGGAGAAGACUGCGGGUUCGAGCCCCGUACGGAACG to GUUCCGUUGGCGUAAUGGUCACGCGUCUCCCUCCUAAGAAGAAGACUGCGGGUUCGAGUCCCGUACGGAACG, the yeast fitness falls from 0.863 to 0.84.

Compared with GUUCCGUAGGCGUAAUGGUAAUGCGUCUCCCUCCUAAGGAGAAGACUGUGGGUUCGAGUCCCGUACGGCCCG, GUUCCGUUGGCGUAAUGGUAACGCGUGUCGCUCCUAAGGAGAAGACUGCGGGUUCGAGUCCAGUACGGAACG is lower in yeast fitness: 0.545 for the first, ≤ 0.5 for the second.

Compared with GUUCCGUUGGCGAAAUGGUAACGCGUCUCCCUCCUAAGGAGAAGACUGCGGGUUCGAGUCCCGUAAGGAACG, GUUCCGUUGGCGUAAUGGUAACGGGUCUCCCUCCUUCGGAGAAGACUGCGGGUUCGAGUCCCGUAUAGAACG is lower in yeast fitness: 0.619 for the first, ≤ 0.5 for the second.

GUUCCGUUGGAGUAAUGGUAACGCGUGUCCCUCCAAAGGAGAUGACUGCGGGUUCGAGUCCCGUACGGAACG and GUUCCGUUGGCGUAAUGGUACCGCGUCUCCCUCCUAAGGAGAAGACUGCGGGUUUGAGUCCCGUACGGCACG cannot be ordered by yeast fitness: ≤ 0.5 for the first, ≤ 0.5 for the second.

GUUGCGUUGGCGUAAUGGUAACCCGUCUCCCUCCUAAGGAGAAGACUGCGGGUUCCAGUCCCGUACGGAACG and GUUCCGUUGGCGUACUGGUGACACGUCUCCCUCCUAAGGAGAAGAAUGGAGGUUCGAGUCCCGUUCGGAUCG cannot be ordered by yeast fitness: ≤ 0.5 for the first, ≤ 0.5 for the second.

Going from GUUCCGUUGGCGUAAUGGAAAGGCGUCUCCCUCUUAAGGAGGGGACUGCGGGUUCGAGUCCCGUACGGAUCG to GUUCCGUUGGCGUAAUGGUAACGCGUCCUCCUCCUAAGGAGAAGACUGCGGGUUCGAGUCCCGUACGGAACG, the yeast fitness rises from ≤ 0.5 to 0.806.

Compared with GUUUCGUUGGCGUAAGGGUAACGCGUCUCCCUCCUAAGGAGAAGACUGCGGGUUCGAGUCCCGUACGGAACG, GUUCCGUUGGCGUAAUGGUAACGCGUCUCCCUCCUAACGAGAAGACUGCGGGUACGAGGCCCGUCCGGAACG is lower in yeast fitness: 1.05 for the first, 0.692 for the second.

First: GUUCCGUUGGCGUAAUGCUAACGCGUCUCCCUACUAAGGAGAAGACUGCGGGUUCGAGUCCCGUACGGAACG
Second: GUUCCGUUGGCGUAAUGGUACCGCGUCUCCCCCCUAAGGAGAAGAGUGGGGGUUCGAGUCCCGUACGGAACG
The yeast fitness of the first is higher: 0.592 for the first, 0.529 for the second.

GUUCCGUUGGCGUAAUGGUAACGCCUCUCCCUCCUAGGGCGAAGACUGCGGGUUCGAGUCGCGUACGGAACG and GUUCCGUUGGCGUAAUGGUAACGCGUGUCCCUCCUAAAGAGAAGACUGCGGGUUCGAGUCCCGUACUGAACG cannot be ordered by yeast fitness: ≤ 0.5 for the first, ≤ 0.5 for the second.

First: GUUCCGUUGGGGUAAUGGUAACGCGUAUCCCUCCUAAAGAGAAGACUGCGGGUUCGAGUCCCGUCCGGAACG
Second: GUUCCGUUGGCGUAAUGGUAUCGCGUCUCCCGCCUAAGGAGAAGACUGCGGGUUCGAGCCCCGUACGGAACG
The yeast fitness of the first is lower: 0.557 for the first, 0.732 for the second.

Compared with GUUCCGUUGGCGUAAGGGUAACGCGUCUCACUCCUAAGGAGAAGACUGCGGGUUCGAGUCCCGUGCGGAACG, GUUCCGUUGGCGUAAUGGUAUCGCGUCUCCCGCCUAAGGAGAAGACUGCGCGUUCGAGUCCCGUACGGAGCG is lower in yeast fitness: 0.564 for the first, ≤ 0.5 for the second.

GUUCCGUUGGCAUAAUGGUAACGGGUCUCCCUCCAAAGGUACAGACUGCGGGUUCGAGUCCCGUACGGAACG and GUUUCGUUGGCGUAAUGCUAACGCGUCUCCCUCCUAAGGAGAAGCCUGCGGGUUCGAGUCCCGUACGGAACG cannot be ordered by yeast fitness: ≤ 0.5 for the first, ≤ 0.5 for the second.

Going from GUUCGGUUGGCGUAAUGGUAACGCGUCACCCUCCUAAGGAGAAGACUGCGGGUUCGCGUCCCGUAGGGAACG to GUUCCGUUGGCGUAAUGGUAGCGCGUCUCCCUCCUAAGGAGAAGACUGCGGGUUCGAGUCCCGUACGGCACG, the yeast fitness rises from ≤ 0.5 to 0.932.

First: GAUCCGUUUGCGUAAUGGUGACGCGUCUCCCUCCUAAGGAGAAGACUGCGGGUUCGAGUCCCGUACGGAACG
Second: GUUCCGUUGGCGUAAUGGUAACGCGUCUCCCUCCUAAGGGGAAGACUGCGGGUUCGAAUCCCGUACGGAACG
The yeast fitness of the first is lower: ≤ 0.5 for the first, 0.857 for the second.

Compared with GCUCCGUUGGGGUCAUGGUAACGCGUCUCCCUCCUAAGGAGAAGACUGCGGGUUCGAGUCUCGAACGGAACG, GUUACGUUGGCGGAAUGGUAACGCGUCUCCCUCCUAAGGAGAAGUCAGCGGGUUCGAGUCCCGUACGGAACG is lower in yeast fitness: 0.623 for the first, 0.616 for the second.

Going from GUUCCGUUGGCGUAAUGGUAACGCGUCUCCCUCCUAAGGAGAAGACUGCGGGUUUGAGUCCCAUACGGAUCG to GUUCCGUUGGCGUAAUGGUAACGCGUCUCCCUCCUAAGGAGAAGACUGUGGGUACGAGUCCCGUACGGAACG, the yeast fitness rises from 0.551 to 0.736.

GUUCCGUCGGCGUAAUGGUAUCGUGUCUCCCACCUAAGGAGAAGACUGCGGGUUGGAGUCCCGUACGGAACG and GUUCCGUUGGCGUAAUGGUAACGCAUCUCCCUCCUAAGGAGAAGACUCGGGGUUCGAGUCCCGUACGGAACG cannot be ordered by yeast fitness: ≤ 0.5 for the first, ≤ 0.5 for the second.

GUUCCGUUGGCGUAAUGGUAACGCGUCUCCCUGCUAAGGAGAAGGCUGCGGGUUCGAGUCCCGUACGGAUCG and GUUCCGUUGGCGUAAUGGUAAUGCGUCUCACUCCUAAGGAGAAGACUGCGGGUUGGAGUCCCGUACGGAACG cannot be ordered by yeast fitness: ≤ 0.5 for the first, ≤ 0.5 for the second.

With GUUCCGUUGGCAUAAUGGUAACGCGUGUCCCUCCUAAGGAGCAGACUGCGGGUUCGAGUCCCGUACGGAACG the yeast fitness was 0.548.
